From PubChem BioAssay AID2805 (Sanford-Burnham Center for Chemical Genomics, 2010)
Screen size: about 330,000 compounds; about 780 (0.24%) were called active.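 How the source made its calls: active means activation factor of at least 2 at 20 µM; inactive means the rest.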 The sample as a whole holds a higher share of actives than the screen did.

Each compound was assayed on intestinal alkaline phosphatase [Mus musculus] (assay: mouse intestinal phosphatase enzyme activation – biochemical, luminescence, uHTS, primary screen (AID 2805)). Settings: muIAP, CDP-Star luminescence, 30 min; at 10 µM; stronger effect = higher value; 1 = vehicle-only enzyme signal, 0 = enzyme-free wells.
How it was run: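 Assay system: mouse IAP enzyme; Reagent: CDP-Star chemiluminescent phosphatase substrate; Compound: DMSO-dissolved test compounds; Incubation: 30 min, room temperature; Technique: luminescence from enzymatic CDP-Star hydrolysis; Controls: DMSO-only wells and no-enzyme negative control.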

| Compound | activation factor |
| --- | --- |
| O=C1C2CCCN2C(=O)N1CCCCN1CCN(c2cccc(C(F)(F)F)c2)CC1 (stereo unspecified) | 0.942 (inactive) |
| CCc1ccc(NC(=O)NC(C)c2ccc3c(c2)OCO3)cc1 (stereo unspecified) | 2.38 (active) |
| COc1ccc(CN2C3CCCC2CC(NC(=O)c2cccc(F)c2)C3)cc1 (stereo unspecified) | 1.11 (inactive) |
| O=C(CCn1ccc([N+](=O)[O-])n1)Nc1nccs1 | 1.04 (inactive) |
| CCC(=O)N1c2ccccc2NC2=C(C(=O)CCC2)C1c1ccco1 (stereo unspecified) | 1.01 (inactive) |
| O=C(CSc1cccc[n+]1[O-])NCCCc1ccccc1 | 1.02 (inactive) |
| CSCC(=O)N1CCCC(C(=O)c2cc(F)ccc2F)C1 (stereo unspecified) | 0.984 (inactive) |
| COC(=O)c1ccc(NC(=O)C(C)N2C(=O)c3ccccc3C2=O)cc1 (stereo unspecified) | 0.997 (inactive) |
| Cc1cccc(NC(=S)NCc2ccc3[nH]c4c(c3c2)CCCC4)c1 | 2.55 (active) |
| CCCSc1ccc([C@H]2N[C@@](Cc3ccccc3)(C(=O)OC)[C@H]3C(=O)N(C)C(=O)[C@@H]23)cc1 | 1.04 (inactive) |
| C#CCOCCOCCOCCNc1nc(N2CCN(C(=O)CCCCCCCCCCNC(=O)[C@H]([C@@H](C)CC)n3cc(CCCCN=C(N)N)nn3)CC2)nc(N2CCN(C(=O)CCCCCCCCCCNC(=O)[C@H](CO)n3cc(CCCSC)nn3)CC2)n1 | 12.7 (active) |
| COc1cccc(N(Cc2nnc3n2CCCCC3)C(=O)Nc2ccccc2F)c1 | 1.08 (inactive) |
| COc1cccc(N(C(=O)c2ccn[nH]2)C2(C(=O)Nc3c(C)cccc3C)CCCCC2)c1 | 3.3 (active) |
| CCN(CC)c1nc(-c2ccccc2)cc(C(F)(F)F)c1C#N | 0.949 (inactive) |
| S=C(NNC(=S)NC1CC2CCC1C2)NC1CC2C=CC1C2 (stereo unspecified) | 0.928 (inactive) |
| N=c1c2c(-c3ccccc3)c(-c3ccccc3)n(Cc3ccccc3)c2ncn1CCCO | 0.982 (inactive) |
| O=c1[nH]c(CN2CCOCC2)nc2scc(-c3ccccc3)c12 | 1.04 (inactive) |
| Cc1ccc(CN(C)Cc2cc(=O)oc3cc(C)c(Cl)cc23)cc1 | 0.989 (inactive) |
| CCOc1ccc(C(CC(=O)O)NC(=O)Cc2ccccc2)cc1OC (stereo unspecified) | 0.993 (inactive) |
| CCOC12CC(C)(C)CC(C)(CC3=C1C(=O)CC(C)(C)C3)C2 (stereo unspecified) | 1.02 (inactive) |
| S=c1nccc(-c2cc(Cl)sc2Cl)[nH]1 | 1.08 (inactive) |
| Cc1ccccc1NC(=O)NCC1CCN(Cc2cccc(Cl)c2)CC1 | 1.72 (inactive) |
| CC(NC(=O)Nc1cccc([N+](=O)[O-])c1)c1ccc2c(c1)OCO2 (stereo unspecified) | 0.95 (inactive) |
| O=C(Nc1ccc(C(=O)N2CCOCC2)cc1)Nc1cccc(C(F)(F)F)c1 | 1.56 (inactive) |
| Fc1ccccc1CNC(=S)Nc1ccc(Cl)cc1 | 2.42 (active) |
| COc1ccc(Cl)cc1NC(=O)NCC1CCN(Cc2ccccc2F)CC1 | 1.56 (inactive) |
